Source: ChEMBL document CHEMBL3400028, “Evaluation of Aconitum diterpenoid alkaloids as antiproliferative agents” (2015)

Experiments:
Assay type in all cases: functional
[1] = Antiproliferative activity against multidrug-resistant P-gp expressing human KBVIN cells by sulforhodamine B assay
Summary of the method: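 Vincristine-resistant KB subline kept in 100 nM vincristine, then grown 7–10 days without it before testing. RPMI 1640 with 10% FBS, 37 °C, 5% CO2. 3–5 × 10³ cells/well exposed 72 h to a concentration series, paclitaxel as assay control. SRB staining after TCA fixation, A515 read. GI50 is the 50% absorbance reduction versus untreated cells; three or more experiments.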

[2] = test system: A549; assay: Antiproliferative activity against human A549 cells by sulforhodamine B assay
Summary of the method: (§1)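 Cells in RPMI 1640 (25 mM HEPES, 2 mM L-glutamine, 10% heat-inactivated FBS, antibiotics) at 37 °C, 5% CO2. Seeded at 3–5 × 10³/well with graded concentrations, paclitaxel as assay control, for 72 h. TCA-fixed, stained with 0.04% SRB, dye dissolved in 10 mM Tris, A515 read. GI50 is the concentration halving absorbance versus untreated cells; three or more experiments.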

[3] = test system: DU-145; assay: Antiproliferative activity against human DU145 cells by sulforhodamine B assay; summary of the method: as §1
[4] = Selectivity ratio of GI50 for human KB cells to GI50 for multidrug-resistant P-gp expressing human KBVIN cells
Summary of the method: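 Ratio of GI50 in parental KB to GI50 in P-gp-overexpressing KB-VIN. […] KB-VIN cells were grown 7–10 days without vincristine before the assay.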

[5] = test system: KB; assay: Antiproliferative activity against human KB cells by sulforhodamine B assay; summary of the method: as §1

Row | SMILES | GI50 [2] [µM] | GI50 [3] [µM] | GI50 [5] [µM] | GI50 [1] [µM] | RatioGI50 [4]
1 | C=C1[C@@H](OC(C)=O)[C@]23C[C@@H]1[C@@H](OC(C)=O)C[C@H]2[C@@]12C4C3C[C@@H]1[C@@](C)(CC[C@H]2OC(C)=O)CN4CC | > 20 | > 20 | > 20 | > 20 | >20
2 | C=C1[C@H]2C[C@@]3([C@@H]1O)[C@@H](C[C@@H]2O)[C@@]12C4[C@@H]3C[C@@H]1[C@@](C)(CC[C@@H]2OC(C)=O)CN4CC | > 20 | > 20 | > 20 | > 20 | >20
3 | C=C1[C@@H](O)[C@]23C[C@@H]1[C@@H](OC(=O)c1ccc(OC)cc1)C[C@H]2[C@@]12C4C3C[C@@H]1[C@@](C)(CC[C@H]2O)CN4CC | > 20 | > 20 | > 20 | > 20 | >20
4 | C=C1[C@H]2C[C@@]3([C@@H]1OC(C)=O)[C@@H](C[C@@H]2O)[C@@]12C4[C@@H]3C[C@@H]1[C@@](C)(CC[C@@H]2O)CN4CC | > 20 | > 20 | > 20 | > 20 | >20
5 | C=C1[C@H]2C[C@@H]3C4N5C[C@]6(C)CCC[C@@]47[C@@H]6[C@@]5(O)C[C@]3([C@@H]1OC(C)=O)[C@H]7[C@H]2O | > 20 | > 20 | > 20 | > 20 | –
6 | C=C1[C@H]2C[C@@H]3C4N(C(C)=O)C[C@]5(C)CCC[C@@]46[C@@H]5C(=O)C[C@]3([C@@H]1OC(C)=O)[C@H]6[C@H]2OC(C)=O (some centres not stated) | > 20 | > 20 | > 20 | > 20 | –

Continued, in another order:

Row | GI50 [2] [µM] | GI50 [3] [µM] | GI50 [5] [µM] | SMILES | GI50 [1] [µM] | RatioGI50 [4]
7 | 6.9 | 1 | 5.3 | C=C1[C@H]2C[C@@H]3C4N5C[C@]6(C)CCC[C@@]47[C@@H]6[C@@H]5C[C@]3([C@@H]1OC(=O)c1ccc([N+](=O)[O-])cc1)[C@H]7[C@H]2OC(=O)c1ccc([N+](=O)[O-])cc1 | 5.5 | 0.96
8 | > 20 | > 20 | > 20 | C=C1[C@H]2C[C@@H]3C4N5C[C@]6(C)CCC[C@@]47[C@@H]6[C@@]5(O)C[C@]3([C@@H]1OC(=O)CC)[C@H]7[C@H]2O | > 20 | >20
9 | > 20 | > 20 | > 20 | CC1[C@H]2C[C@@H]3C4N5C[C@]6(C)CCC[C@@]47[C@@H]6[C@@]5(O)C[C@]3([C@@H]1O)[C@H]7[C@H]2O (some centres not stated) | > 20 | >20
10 | > 20 | > 20 | > 20 | C=C1[C@H]2C[C@@H]3C4N5C[C@]6(C)CCC[C@@]47[C@@H]6[C@@H]5C[C@]3([C@@H]1O)[C@H]7[C@H]2OC(=O)c1ccc(OC)cc1 | > 20 | >20
11 | > 20 | > 20 | > 20 | C=C1[C@H]2C[C@@H]3C4N5C[C@]6(C)CCC[C@@]47[C@@H]6[C@@]5(O)C[C@]3([C@@H]1OC(=O)c1ccc(OC)c(OC)c1)[C@H]7[C@H]2O | > 20 | >20
12 | > 20 | > 20 | > 20 | C=C1[C@H]2C[C@@H]3C4N5C[C@]6(C)CCC[C@@]47[C@@H]6[C@@]5(O)C[C@]3([C@@H]1OC(C)=O)[C@H]7[C@H]2OC(C)=O | > 20 | –
13 | > 20 | > 20 | > 20 | C=C1[C@H]2C[C@@H]3C4N5C[C@]6(C)CCC[C@@]47[C@@H]6[C@@]5(OC(=O)c4ccc([N+](=O)[O-])cc4)C[C@]3([C@@H]1O)[C@H]7[C@H]2O | > 20 | >20
14 | > 20 | > 20 | > 20 | COC[C@]12CN(C)C3C4[C@H](OC)[C@H]1[C@@]3([C@@H](OC)C[C@H]2O)[C@@H]1C[C@@]2(O)[C@H](OC(=O)c3ccccc3)[C@@H]1[C@]4(OC)[C@@H](O)[C@@H]2OC [HOKBUSINE A] | > 20 | >20
15 | 10 | 10 | 10 | C=C1[C@H]2C[C@@H]3C4N5C[C@]6(C)CCC[C@@]47[C@@H]6[C@@]5(OC(=O)c4ccc(OC)c(OC)c4)C[C@]3([C@@H]1OC(=O)c1ccc(OC)c(OC)c1)[C@H]7[C@H]2O | 10 | 10
